“Also recorded” adds a separate entry of the source. Positions of bridges follow the written chain, without caps; N, C: chain ends. Non-standard residues stand in square brackets, D forms with d. Residues, ends and D or L forms follow the SMILES beside them. *: point of attachment. DTPA = O=C(O)CN(CCN(CC(=O)O)CC(=O)O)CCN(CC(=O)O)CC(=O)*; dPen = CC(C)(S)[C@@H](N)C(=O)O

These results are taken from article PMC3662534 (Molecular cancer therapeutics, 2009).

Data set [1] concerns the target human delta-opioid receptor (δOR) (Homo sapiens, UniProt P41143). As to conditions: saturation binding to δOR in CHO/MC4R/δOR cells.
Data set [2] deals with Hek293/MC4R/CCK2R cells. In words: Cell fluorescence imaging of Cy5 labeled ligand binding and internalization. In kind it is cell-based, human. A digest of the protocol: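 Live stable Hek293/MC4R/CCK2R cells on coverslips were held in a 37°C stage chamber. Cells were incubated with 0.8 nM Cy5-tagged heterobivalent ligand (15 sec, or 3 min in the legend) and rinsed with ligand-free medium. Images were taken immediately and 7 min later by CCD camera, with Cy5 excitation at 640 nm (20 nm bandpass) and emission at 690 nm (30 nm filter).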

Data set [3] relates to Hek293 cells expressing MC4R and/or CCK2R. In words: Cytotoxicity, celltiter-Glo luminescent cell viability assay. The note with it: 1 μM, dual receptor expressing (target) cells, 24 and 48 h. In kind it is cell-based, human. On the technique in general: ATP-based viability assays read luminescence as a measure of living cells.

Chain of human delta-opioid receptor (δOR) (P41143 whole entry): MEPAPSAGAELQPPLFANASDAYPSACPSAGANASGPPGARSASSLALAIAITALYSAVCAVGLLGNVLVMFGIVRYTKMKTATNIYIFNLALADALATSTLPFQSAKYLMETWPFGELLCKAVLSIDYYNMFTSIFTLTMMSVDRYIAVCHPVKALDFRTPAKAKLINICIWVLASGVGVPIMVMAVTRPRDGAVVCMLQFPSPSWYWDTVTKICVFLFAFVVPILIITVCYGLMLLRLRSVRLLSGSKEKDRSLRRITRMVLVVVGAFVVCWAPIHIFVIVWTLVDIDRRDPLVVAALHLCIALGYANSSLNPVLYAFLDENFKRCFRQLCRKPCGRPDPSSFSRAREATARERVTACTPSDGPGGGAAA

Regarding `CC1(C)SSC[C@@H](C(=O)N[C@@H](Cc2ccccc2)C(=O)N[C@@H](CCCCNC(=O)CN(CCN(CCN(CC(=O)O)CC(=O)O)CC(=O)O)CC(=O)O)C(N)=O)NC(=O)[C@H](Cc2ccccc2)NC(=O)CNC(=O)[C@@H]1NC(=O)[C@@H](N)Cc1ccc(O)cc1` [Eu-DPLCE, H-Tyr-c[DPen-Gly-Phe-Cys]-Phe-Lys(Eu-(DTPA))-NH2] (H-Y[dPen]GFCFK(DTPA)-NH2; disulfide 2-5), the Bmax in data set [1] was 24,000 ± 2,000 AFU.

Turning to “Ac-MSH7-PEGO-[Pro-Gly]3-Lys(Cy5)-PEGO-CCK6-NH2”, in data set [2] (by 10 minutes, no significant loss of ligand on adding CCK ligand 50 μM), the “internalization of receptor/ligand complex” value is “substantially internalized”. Further, in data set [2] (immediately following incubation, 15 sec with 0.8 nM), the “binding to the cell surface (Cy5 fluorescence)” value was “significant binding to the cell surface”.

As to cholecystokinin-8 [CCK], in data set [3], the cell viability entry is given as “reduced viability; also recorded: toxicity”.
